Experimental data reported in ChEMBL document CHEMBL1154425, “Histatin-derived monomeric and dimeric synthetic peptides show strong bactericidal activity towards multidrug-resistant Staphylococcus aureus in vivo” (Antimicrob Agents Chemother, 2007).
Positions of bridges follow the written chain, without caps; N, C: chain ends. Residues, ends and D or L forms follow the SMILES beside them. Chains are numbered I, II in the order given.

Tests used:
Staphylococcus aureus [1] = experiment: Bactericidal activity against Staphylococcus aureus ATCC 25923 after 2 hrs; type: functional; conditions: ATCC 25923, 2 h
Procedure, shortened: (§1)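 1 × 10^6/ml bacteria in phosphate buffer with 1% (wt/vol) tryptic soybean broth exposed to various peptide amounts, 2 h at 37°C. Viable counts on DST plates. LC50 = concentration (μM) cutting viable bacteria by 50% versus no-peptide incubations. Means from at least three independent experiments.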

Staphylococcus aureus [2] = experiment: Bactericidal activity against multidrug-resistant Staphylococcus aureus 2141 isolate after 2 hrs; type: functional; procedure, shortened: as §1
Staphylococcus aureus [3] = experiment: Bactericidal activity against Staphylococcus aureus ATCC 25923 infected iv dosed Swiss mouse assessed per gram of infected soft tissue after 24 hrs; type: functional
Procedure, shortened: (§2)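 Mice infected with 0.1 ml saline containing 0.5 to 2.0 × 10^7 CFU. After 18 h, various peptide amounts given intravenously. Mice kept another 24 h, then sacrificed and viable bacteria counted. LC50 = μmol/g infected tissue cutting viable counts by 50% versus untreated mice. Means from at least three animals per peptide concentration.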

Staphylococcus aureus [4] = experiment: Bactericidal activity against multidrug-resistant Staphylococcus aureus 2141 isolate infected iv dosed Swiss mouse assessed per gram of infected soft tissue after 24 hrs; type: functional; procedure, shortened: as §2
Mus musculus = experiment: Metabolic stability in Swiss mouse at 2 to 5 MBq, iv administered as [99m]technetium-radiolabeled peptide by scintigraphic imaging; type: ADME, organism-based; conditions: in vivo
Procedure, shortened: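 After intravenous injection of 99mTc-labelled peptide (2 to 5 MBq) into thigh-infected mice, scintigraphic imaging follows clearance from the circulation. The value is the biological half-life in minutes, mean ± SD.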

[5] = Biodistribution in Swiss mouse urinary bladder at 2 to 5 MBq, iv administered as [99m]technetium-radiolabeled peptide by scintigraphic imaging; type: ADME, organism-based; conditions: in vivo
Procedure, shortened: (§3)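 Mice carry a thigh-muscle infection from 0.1 ml saline containing 0.5 to 2.0 × 10^7 CFU S. aureus. Peptides labelled with 99mTc (2 to 5 MBq) are injected intravenously and tracked by scintigraphic imaging. Radioactivity in bladder, kidneys, spleen, liver and infected muscle is given as % of injected dose, mean ± SD.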

Kidney = experiment: Biodistribution in Swiss mouse kidney at 2 to 5 MBq, iv administered as [99m]technetium-radiolabeled peptide by scintigraphic imaging; type: ADME, organism-based; conditions: in vivo; procedure, shortened: as §3
Spleen = experiment: Biodistribution in Swiss mouse spleen at 2 to 5 MBq, iv administered as [99m]technetium-radiolabeled peptide by scintigraphic imaging; type: ADME, organism-based; conditions: in vivo; procedure, shortened: as §3
Liver = experiment: Biodistribution in Swiss mouse liver at 2 to 5 MBq, iv administered as [99m]technetium-radiolabeled peptide by scintigraphic imaging; type: ADME, organism-based; conditions: in vivo; procedure, shortened: as §3
[6] = Biodistribution in Staphylococcus aureus infected Swiss mouse thigh muscle at 2 to 5 MBq, iv administered as [99m]technetium-radiolabeled peptide by scintigraphic imaging; type: ADME, organism-based, Muscle tissue; conditions: in vivo; procedure, shortened: as §3
[7] = Ratio of drug level in infected thigh muscle to contralateral noninfected thigh muscle in multidrug-resistant Staphylococcus aureus 2141 infected Swiss mouse administered as [99m]technetium-radiolabeled peptide; type: ADME, tissue-based; conditions: in vivo
Procedure, shortened: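 99mTc-labelled peptides (2 to 5 MBq) injected intravenously into infected mice. Scintigraphic imaging at intervals. Ratio = accumulation in infected thigh muscle (target) over contralateral noninfected thigh muscle (nontarget).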

Structure (SMILES) | LC50 (Staphylococcus aureus [1]) [µM] | LC50 (Staphylococcus aureus [2]) [µM] | LC50 (Staphylococcus aureus [3]) [µmol/g] | LC50 (Staphylococcus aureus [4]) [µmol/g] | t1/2 (Mus musculus) [min] | Drug uptake [5] [%ID] | Drug uptake (Kidney) [%ID] | Drug uptake (Spleen) [%ID] | Drug uptake (Liver) [%ID] | Drug uptake [6] [%ID] | Ratio [7]
CC(C)C[C@H](NC(=O)[C@H](CC(C)C)NC(=O)[C@H](Cc1ccccc1)NC(=O)[C@H](CC(C)C)NC(=O)[C@H](CC(C)C)NC(=O)[C@@H](N)CC(C)C)C(=O)N[C@@H](CCCCN)C(=O)N[C@@H](CCCCN)C(=O)N[C@@H](CCCNC(=N)N)C(=O)N[C@@H](CCCCN)C(=O)N[C@@H](CCCCN)C(=O)N[C@@H](CCCNC(=N)N)C(=O)N[C@@H](CCCCN)C(=O)N[C@@H](Cc1ccc(O)cc1)C(=O)NCCCC[C@H](NC(=O)[C@H](Cc1ccc(O)cc1)NC(=O)[C@H](CCCCN)NC(=O)[C@H](CCCNC(=N)N)NC(=O)[C@H](CCCCN)NC(=O)[C@H](CCCCN)NC(=O)[C@H](CCCNC(=N)N)NC(=O)[C@H](CCCCN)NC(=O)[C@H](CCCCN)NC(=O)[C@H](CC(C)C)NC(=O)[C@H](CC(C)C)NC(=O)[C@H](Cc1ccccc1)NC(=O)[C@H](CC(C)C)NC(=O)[C@H](CC(C)C)NC(=O)[C@@H](N)CC(C)C)C(N)=O (I: H-LLLFLLKKRKKRKYK-NH2 / II: H-LLLFLLKKRKKRKY; amide I:15-II:C) | 0.4 | 0.4 | 5 | 2 | 23.2 | 18.8 | 28.3 | 3.1 | 16.7 | 0.6 | 1.8
C[C@H](NC(=O)[C@H](Cc1cnc[nH]1)NC(=O)[C@H](CO)NC(=O)[C@@H](N)CC(=O)O)C(=O)N[C@@H](CCCCN)C(=O)N[C@@H](CCCNC(=N)N)C(=O)N[C@@H](Cc1cnc[nH]1)C(=O)N[C@@H](Cc1cnc[nH]1)C(=O)NCC(=O)N[C@@H](Cc1ccc(O)cc1)C(=O)N[C@@H](CCCCN)C(=O)N[C@@H](CCCNC(=N)N)C(=O)N[C@@H](CCCCN)C(=O)N[C@@H](Cc1ccccc1)C(=O)N[C@@H](Cc1cnc[nH]1)C(=O)N[C@@H](CCC(=O)O)C(=O)N[C@@H](CCCCN)C(=O)N[C@@H](Cc1cnc[nH]1)C(=O)N[C@@H](Cc1cnc[nH]1)C(=O)N[C@@H](CO)C(=O)N[C@@H](Cc1cnc[nH]1)C(=O)N[C@@H](CCCNC(=N)N)C(=O)NCC(=O)N[C@@H](Cc1ccc(O)cc1)C(=O)O [HISTATIN 5] | 8.3 | 2.8 | 1 | 3.5 | 9.7 | 25.9 | 23.8 | 1.4 | 8.7 | 0.5 | 1.8
CC(C)C[C@H](NC(=O)[C@H](CO)NC(=O)[C@H](Cc1ccccc1)NC(=O)[C@H](CC(C)C)NC(=O)[C@H](CC(C)C)NC(=O)[C@H](CCCCN)NC(=O)[C@H](CCCCN)NC(=O)[C@H](Cc1ccccc1)NC(=O)[C@H](CC(C)C)NC(=O)[C@H](CCCNC(=N)N)NC(=O)[C@@H](N)CCCCN)C(=O)N[C@@H](CCCNC(=N)N)C(=O)N[C@@H](CCCCN)C(=O)N[C@@H](Cc1ccc(O)cc1)C(=O)NCCCC[C@H](NC(=O)[C@H](Cc1ccc(O)cc1)NC(=O)[C@H](CCCCN)NC(=O)[C@H](CCCNC(=N)N)NC(=O)[C@H](CC(C)C)NC(=O)[C@H](CO)NC(=O)[C@H](Cc1ccccc1)NC(=O)[C@H](CC(C)C)NC(=O)[C@H](CC(C)C)NC(=O)[C@H](CCCCN)NC(=O)[C@H](CCCCN)NC(=O)[C@H](Cc1ccccc1)NC(=O)[C@H](CC(C)C)NC(=O)[C@H](CCCNC(=N)N)NC(=O)[C@@H](N)CCCCN)C(N)=O (I: H-KRLFKKLLFSLRKYK-NH2 / II: H-KRLFKKLLFSLRKY; amide I:15-II:C) | 0.5 | 0.4 | 1 | 1 | 34 | 17 | 29.1 | 4 | 19.9 | 0.8 | 1.8
C[C@H](N)C(=O)N[C@@H](CCCCN)C(=O)N[C@@H](CCCNC(=N)N)C(=O)N[C@@H](Cc1cnc[nH]1)C(=O)N[C@@H](Cc1cnc[nH]1)C(=O)NCC(=O)N[C@@H](Cc1ccc(O)cc1)C(=O)N[C@@H](CCCCN)C(=O)N[C@@H](CCCNC(=N)N)C(=O)N[C@@H](CCCCN)C(=O)N[C@@H](Cc1ccccc1)C(=O)N[C@@H](Cc1cnc[nH]1)C(=O)NCCCC[C@H](NC(=O)[C@H](Cc1cnc[nH]1)NC(=O)[C@H](Cc1ccccc1)NC(=O)[C@H](CCCCN)NC(=O)[C@H](CCCNC(=N)N)NC(=O)[C@H](CCCCN)NC(=O)[C@H](Cc1ccc(O)cc1)NC(=O)CNC(=O)[C@H](Cc1cnc[nH]1)NC(=O)[C@H](Cc1cnc[nH]1)NC(=O)[C@H](CCCNC(=N)N)NC(=O)[C@H](CCCCN)NC(=O)[C@H](C)N)C(N)=O (I: H-AKRHHGYKRKFHK-NH2 / II: H-AKRHHGYKRKFH; amide I:13-II:C) [listing 1 of 2 here] |  |  |  |  |  |  |  |  |  |  | 1.8
C[C@H](N)C(=O)N[C@@H](CCCCN)C(=O)N[C@@H](CCCNC(=N)N)C(=O)N[C@@H](Cc1cnc[nH]1)C(=O)N[C@@H](Cc1cnc[nH]1)C(=O)NCC(=O)N[C@@H](Cc1ccc(O)cc1)C(=O)N[C@@H](CCCCN)C(=O)N[C@@H](CCCNC(=N)N)C(=O)N[C@@H](CCCCN)C(=O)N[C@@H](Cc1ccccc1)C(=O)N[C@@H](Cc1cnc[nH]1)C(=O)O (H-AKRHHGYKRKFH-OH) | 12.5 | 18.6 |  | 3 |  |  |  |  |  |  | 
CC(C)C[C@H](NC(=O)[C@H](CC(C)C)NC(=O)[C@H](Cc1ccccc1)NC(=O)[C@H](CC(C)C)NC(=O)[C@H](CC(C)C)NC(=O)[C@@H](N)CC(C)C)C(=O)N[C@@H](CCCCN)C(=O)N[C@@H](CCCCN)C(=O)N[C@@H](CCCNC(=N)N)C(=O)N[C@@H](CCCCN)C(=O)N[C@@H](CCCCN)C(=O)N[C@@H](CCCNC(=N)N)C(=O)N[C@@H](CCCCN)C(=O)N[C@@H](Cc1ccc(O)cc1)C(=O)O (H-LLLFLLKKRKKRKY-OH) | 51 | 17.3 | 2 | 3 | 38.8 | 14.6 | 26 | 10.8 | 12.8 | 0.9 | 1.8
CC(C)C[C@H](NC(=O)[C@H](CO)NC(=O)[C@H](Cc1ccccc1)NC(=O)[C@H](CC(C)C)NC(=O)[C@H](CC(C)C)NC(=O)[C@H](CCCCN)NC(=O)[C@H](CCCCN)NC(=O)[C@H](Cc1ccccc1)NC(=O)[C@H](CC(C)C)NC(=O)[C@H](CCCNC(=N)N)NC(=O)[C@@H](N)CCCCN)C(=O)N[C@@H](CCCNC(=N)N)C(=O)N[C@@H](CCCCN)C(=O)N[C@@H](Cc1ccc(O)cc1)C(=O)O (H-KRLFKKLLFSLRKY-OH) | 4.2 | 3.1 | 1 | 1.5 | 28.6 | 23.8 | 24.9 | 3.1 | 10.7 | 0.5 | 1.8
C[C@H](N)C(=O)N[C@@H](CCCCN)C(=O)N[C@@H](CCCNC(=N)N)C(=O)N[C@@H](Cc1cnc[nH]1)C(=O)N[C@@H](Cc1cnc[nH]1)C(=O)NCC(=O)N[C@@H](Cc1ccc(O)cc1)C(=O)N[C@@H](CCCCN)C(=O)N[C@@H](CCCNC(=N)N)C(=O)N[C@@H](CCCCN)C(=O)N[C@@H](Cc1ccccc1)C(=O)N[C@@H](Cc1cnc[nH]1)C(=O)NCCCC[C@H](NC(=O)[C@H](Cc1cnc[nH]1)NC(=O)[C@H](Cc1ccccc1)NC(=O)[C@H](CCCCN)NC(=O)[C@H](CCCNC(=N)N)NC(=O)[C@H](CCCCN)NC(=O)[C@H](Cc1ccc(O)cc1)NC(=O)CNC(=O)[C@H](Cc1cnc[nH]1)NC(=O)[C@H](Cc1cnc[nH]1)NC(=O)[C@H](CCCNC(=N)N)NC(=O)[C@H](CCCCN)NC(=O)[C@H](C)N)C(N)=O (I: H-AKRHHGYKRKFHK-NH2 / II: H-AKRHHGYKRKFH; amide I:13-II:C) [listing 2 of 2 here] | 49.8 | 38.9 |  | 3 |  |  |  |  |  |  | 
C[C@H](N)C(=O)N[C@@H](CCCCN)C(=O)N[C@@H](CCCNC(=N)N)C(=O)N[C@@H](Cc1c[nH]cn1)C(=O)N[C@@H](Cc1c[nH]cn1)C(=O)NCC(=O)N[C@@H](Cc1ccc(O)cc1)C(=O)N[C@@H](CCCCN)C(=O)N[C@@H](CCCNC(=N)N)C(=O)N[C@@H](CCCCN)C(=O)N[C@@H](Cc1ccccc1)C(=O)N[C@@H](Cc1c[nH]cn1)C(=O)O (H-AKRHHGYKRKFH-OH) |  |  |  |  |  |  |  |  |  |  | 1.8
